Screening results (PubChem)
Most compounds without a hit are left out; they make up all but 2.5% or so of the library.
SENP6 inh = SENP6 protease inhibition | 330,000 compounds, 1.8% hits | inhibition, % at 10 µM | AID 2599 | Recombinant SENP6 catalytic domain, aminoluciferin luminescence;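 active = inhibition above about 50% at the single tested dose, limit read from the data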
Target sequence (Q9GZR1 628-1112 limits assumed): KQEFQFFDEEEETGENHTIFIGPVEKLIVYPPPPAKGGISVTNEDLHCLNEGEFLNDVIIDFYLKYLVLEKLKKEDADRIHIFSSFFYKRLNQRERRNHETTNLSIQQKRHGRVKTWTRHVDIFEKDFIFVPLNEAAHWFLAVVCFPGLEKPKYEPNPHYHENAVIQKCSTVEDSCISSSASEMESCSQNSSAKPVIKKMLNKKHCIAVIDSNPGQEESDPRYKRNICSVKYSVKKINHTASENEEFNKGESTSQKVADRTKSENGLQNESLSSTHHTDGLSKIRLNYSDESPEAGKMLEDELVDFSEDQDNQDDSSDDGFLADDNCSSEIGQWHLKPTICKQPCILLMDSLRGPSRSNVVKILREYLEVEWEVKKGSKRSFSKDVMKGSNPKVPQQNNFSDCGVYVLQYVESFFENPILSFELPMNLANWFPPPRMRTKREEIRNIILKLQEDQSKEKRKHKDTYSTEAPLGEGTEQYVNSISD
SENP7 inh = inhibitors of human SENP7 protease; Q9BQF6; recombinant SENP7, Z-RLRGG-aminoluciferin luminescence, 40 min; inhibition, % at 5 µM; 330,000 compounds, 1.5% hits; AID 434973;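 active = inhibition above about 50% at the single test dose, limit read from the data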
SENP8 block-1 = inhibitors of human SENP8 protease; Q96LD8; recombinant SENP8, Nedd8 substrate fluorescence; inhibition, % at 20 µM; 360,000 compounds, 0.64% hits; AID 602440; in the data active = inhibition mostly above about 40%, no sharp cut-off; inactive = mostly below about 27%
SENP1 FRET inh = inhibitors of human SENP1 SUMO protease catalytic domain; inhibition, % at 10 µM; AID 624204; 360,000 compounds, 0.21% hits; recombinant SENP1 catalytic domain, CyPet-SUMO1-YPet FRET cleavage; Q9P0U3;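 active = inhibition at least 30% at 10 µM, raw YFP signal under a set limit, fluorescence ratio 0.5 to 1.5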
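Assay system – human recombinant His6-tagged SENP1 catalytic domain enzyme · Input – SENP1 enzyme, 20 pM final · Buffer or medium – Tris pH 8 buffer plus EDTA, NaCl, BME, BSA, NP40, catalase · Schedule – 50 min reaction at room temperature · Technique – FRET read of cyan and yellow fluorescence · Control set – no-enzyme wells low, DMSO-plus-enzyme wells high control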
SENP8 block-2 = SENP8 protease inhibition. AID 2540. 330,000 compounds, 1.2% hits. Q96LD8. inhibition, % at 10 µM. purified SENP8, Z-RLRGG-aminoluciferin cleavage, luminescence; in the data active = inhibition above about 50%
SENP8 confirm = confirmation of human SENP8 protease inhibitors. shares compounds with SENP7 inh. Recombinant SENP8, Z-RLRGG-aminoluciferin luminescence, 60 min. inhibition, % at 12.5 µM. 6,200 compounds, 40% hits;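 active = mean inhibition across replicates above about 50%, limit read from the data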
SENP6 confirm = human SENP6 inhibition, confirmed; shares compounds with SENP7 inh; recombinant SENP6, Z-RLRGG-aminoluciferin luminescence; inhibition, % at 12.5 µM; 6,200 compounds, 58% hits
SENP7 conf = human SENP7 inhibition, confirmed | inhibition, % at 12.5 µM | recombinant SENP7, Z-RLRGG-aminoluciferin luminescence, 40 min | shares compounds with SENP7 inh | 6,200 compounds, 69% hits
Casp3 SENP sel = inhibits human caspase-3 in SENP selectivity test | shares compounds with SENP7 inh | purified caspase-3, Z-DEVD-aminoluciferin luminescence, 60 min | 6,200 compounds, 60% hits | inhibition, % at 12.5 µM;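 active = mean inhibition above about 50%, limit read from the data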
Luc interf = luminescence interference (SENP counter-screen); shares compounds with SENP7 inh; Pre-incubated SENP8/Z-RLRGG-aminoluciferin, luciferase luminescence interference; inhibition, % at 12.5 µM; 6,200 compounds, 39% hits;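 active = mean inhibition above about 50% when retested at one dose, limit read from the data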
Each line names hits and unclear results; the compound was inactive in the other large screens (follow-up assays come after a bar, where shown).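 Rule for the calls, unless noted: active = mean inhibition above about 50% in the one-dose retest (limit read from the data); inactive = the rest.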

COc1cc(-c2nc(-c3ccccn3)no2)cc(OC)c1OC	none
COC(=O)N1C2CCCCC2=NN(c2ccccc2)N1C(=O)OC (stereo not drawn)	none (no result: SENP6 inh, SENP7 inh, SENP8 block-2)
Cc1c(Cl)cnc(NC(=O)COC(=O)c2ccc([N+](=O)[O-])s2)c1Cl	SENP6 inh 71 | SENP8 confirm inactive | SENP6 confirm 76 | SENP7 conf inactive | Casp3 SENP sel inactive | Luc interf inactive
COc1cc2sc3ccc(C#CC4(O)CCCCC4)cc3c(=O)c2cc1OC	SENP6 inh 98, SENP7 inh 99, SENP8 block-2 94 | SENP8 confirm 66 | SENP6 confirm 70 | SENP7 conf 91 | Casp3 SENP sel 81 | Luc interf inactive
COc1ccc(/C=C/c2nc3ccccc3n2Cc2ccc(OC)c(OC)c2)cc1	none
Oc1ccc(NCc2cccc(OCc3ccccc3)c2)cc1	SENP6 inh 68.8, SENP8 block-1 43.3 | SENP8 confirm inactive | SENP6 confirm inactive | SENP7 conf inactive | Casp3 SENP sel inactive | Luc interf inactive
O=C(NC(Cc1ccccc1)C(=O)O)/C(=C/c1cccc([N+](=O)[O-])c1)NC(=O)c1ccco1 (stereo not drawn)	none
Nc1cc(C(=O)OCC(=O)N2CCC(Cc3ccccc3)CC2)ccc1Cl	none
Cn1cccc1C(=O)C(=O)Nc1ccccc1	SENP6 inh 92, SENP7 inh 94, SENP8 block-2 80 | SENP8 confirm 89 | SENP6 confirm 90 | SENP7 conf 100 | Casp3 SENP sel 95 | Luc interf 88
CC(C)CCN1C(=O)c2ccc(C(=O)Nc3ccccc3C(=O)O)cc2C1=O	SENP6 inh 74, SENP8 block-2 66 | SENP8 confirm 76 | SENP6 confirm 77 | SENP7 conf 86 | Casp3 SENP sel 60 | Luc interf 77
O=C(/C=C/c1ccco1)Nc1scc(-c2ccccc2)c1C(=O)O	SENP6 inh 97.8, SENP7 inh 95.0, SENP8 block-2 97.1 | SENP8 confirm 98.1 | SENP6 confirm 98.8 | SENP7 conf 102.1 | Casp3 SENP sel 97.9 | Luc interf 97.4
COc1ccccc1NC(=O)Nc1cccc(C(=O)O)c1	SENP6 inh 60.4 | SENP8 confirm 55.7 | SENP6 confirm 51.8 | SENP7 conf 80.4 | Casp3 SENP sel 77.1 | Luc interf 63.0
CC(=NCc1ccco1)c1c(C)[nH]n(-c2nc3ccccc3s2)c1=O	SENP6 inh 65 | SENP8 confirm inactive | SENP6 confirm inactive | SENP7 conf 73 | Casp3 SENP sel inactive | Luc interf inactive
Cc1nc2c3cnn(-c4ccc(C)c(C)c4)c3ncn2n1	SENP6 inh 58 | SENP8 confirm inactive | SENP6 confirm inactive | SENP7 conf 68 | Casp3 SENP sel 79 | Luc interf inactive
O=c1c(-c2ccc(O)cc2)coc2cc(O)cc(O)c12	none
COc1ccc(C(=O)O/N=C(\N)c2ccc(OC)c(OC)c2)c(OC)c1	none
CC(NCCN(C)C)C1CCC2C3CCc4cc(O)ccc4C3CCC12C (stereo not drawn)	none (no result: SENP6 inh, SENP7 inh, SENP8 block-2)
COC(=O)c1ccc(COC(=O)c2ccccn2)cc1	SENP6 inh 75.4, SENP7 inh 82.4 | SENP8 confirm 76.5 | SENP6 confirm 74.0 | SENP7 conf 91.3 | Casp3 SENP sel 91.8 | Luc interf 76.0
Cc1cccc(C(=O)NCC(=O)OCc2nc(N)nc(Nc3ccccc3C)n2)c1	none
Cc1nc2c(cc1C#N)C(=O)c1ccccc1-2	none
O=c1c2ccccc2nc2n1C(CBr)CN2 (stereo not drawn)	none
O=C(/C=C/Nc1ccccc1)c1ccccc1	SENP6 inh 99.8, SENP7 inh 96.2, SENP8 block-2 92.9 | SENP8 confirm 90.4 | SENP6 confirm 96.2 | SENP7 conf 101.1 | Casp3 SENP sel 95.6 | Luc interf 53.9
N/C(=N\OC(=O)c1cccs1)c1ccccc1	SENP7 inh 99.0, SENP8 block-2 91.3 | SENP8 confirm 92.7 | SENP6 confirm 95.0 | SENP7 conf 100.7 | Casp3 SENP sel 97.1 | Luc interf 93.3
O=C(c1ccccc1)c1coc2c1C(=O)c1ccccc1C2=O	SENP6 inh 85, SENP8 block-1 52 | SENP8 confirm inactive | SENP6 confirm 75 | SENP7 conf inactive | Casp3 SENP sel inactive | Luc interf inactive
Cc1ccccc1-c1nc2sc(-c3ccccc3)cc2c(=O)o1	SENP6 inh 80.0, SENP7 inh 84.5 | SENP8 confirm inactive | SENP6 confirm inactive | SENP7 conf inactive | Casp3 SENP sel inactive | Luc interf inactive
Nc1ccn(CC(=O)NCCc2ccccn2)c(=O)n1	none
c1cncc(-c2noc(-c3ccc4ccccc4c3)n2)c1	SENP6 inh 89.6, SENP7 inh 90.8, SENP8 block-2 82.5 | SENP8 confirm 55.5 | SENP6 confirm 69.1 | SENP7 conf 94.3 | Casp3 SENP sel 75.2 | Luc interf inactive
COc1cc(OC)cc(C(=O)Nc2nc(CC(=O)NC(C)c3ccccc3)cs2)c1 (stereo not drawn)	none
Oc1c(Br)cc(Br)cc1/C=N/c1nccs1	none
COc1cccc(OCC(=O)NNC(=S)Nc2ccc(Cl)cc2Cl)c1	none
O=C(CSc1nnc(NC(=O)c2ccccc2F)s1)Nc1ccccc1F	SENP6 inh 80.4, SENP7 inh 61.0, SENP8 block-2 69.2 | SENP8 confirm inactive | SENP6 confirm 78.6 | SENP7 conf 90.6 | Casp3 SENP sel 86.7 | Luc interf inactive
CC(=Nc1ccc(Br)cc1)c1sc2ccccc2c1O	SENP6 inh 80, SENP7 inh 73, SENP8 block-2 61 | SENP8 confirm inactive | SENP6 confirm inactive | SENP7 conf inactive | Casp3 SENP sel inactive | Luc interf inactive
COc1cccc(/C=C/C(=O)c2ccc(NC3=NCCCS3)cc2)c1	none
COc1ccc(OCc2nc3ccccc3[nH]2)cc1	SENP6 inh 72, SENP8 block-2 72 | SENP8 confirm inactive | SENP6 confirm 76 | SENP7 conf 94 | Casp3 SENP sel 90 | Luc interf 80
CCNC(=O)C1CCCN(C(=O)c2ccco2)CC1 (stereo not drawn)	none (no result: SENP6 inh, SENP7 inh, SENP8 block-2)
Cc1cccc(C)c1OCC(=O)Nn1c(C)nc2ccccc2c1=O	none
O=C(Nc1cccnc1)c1cc(-c2cccs2)on1	SENP6 inh 74.0, SENP7 inh 83.9, SENP8 block-2 50.6 | SENP8 confirm inactive | SENP6 confirm inactive | SENP7 conf 80.2 | Casp3 SENP sel 79.0 | Luc interf inactive
